From ChEMBL document CHEMBL5104200, “Discovery and Biological Characterization of PRMT5:MEP50 Protein-Protein Interaction Inhibitors” (J Med Chem, 2022)
Each block holds one molecule with its values, some of them ahead of it. Activity calls are given as the source filed them. No cut-off for these calls is given here.

What was measured:
[1] = biological target: T1, PRMT5/MEP50 complex (Homo sapiens) (UniProt O14744+Q9BQA1); test: Inhibition of PRMT5/MEP50 (unknown origin) protein-protein interaction expressed in COS-1 cells at 10 uM incubated for 18 hrs by BiFC screening analysis relative to control; type: cell-based
Summary of the method: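 Transfected COS-1 cells (VN-PRMT5, VC-MEP50, NLS-CFP) treated at 10 µM or DMSO six hours after transfection; imaged 24 h after transfection. Per-cell YFP:CFP mean intensity ratio normalized to DMSO gives BiFC efficiency; inhibition = 100% minus efficiency. Single biological replicate screen.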

LNCaP [2] = test: Upregulation of RB1 gene expression in human LNCaP cells at 500 nM after 72 hrs by RT-qPCR analysis; type: functional, cell-based
Summary of the method: (§1)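 LNCaP seeded in 6 or 10 cm dishes, attached 24 h, treated 500 nM or DMSO for 72 h. RNA by Trizol, integrity checked on agarose gel. RT-qPCR in technical triplicate, CT normalized to GAPDH; three biological replicates, Student's t-test.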

[3] = biological target: T1, PRMT5/MEP50 complex (Homo sapiens); test: Inhibition of PRMT5 /MEP50 protein-protein interaction in human LNCaP cells assessed as reduction in H4R3me2 level after 72 hrs by densitometry method; type: cell-based; conditions: DDE = dose-dependent effect
Summary of the method: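 LNCaP treated 72 h; lysed in RIPA with protease inhibitors, protein by Bradford, 20 µg loaded on 15% gel. Blotted with anti-H4R3 and anti-H4R3me2s, IRDye 800CW secondary, infrared imaging. H4R3me2s integrated intensity normalized to H4R3 versus DMSO; three biological replicates, t-test.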

[4] = biological target: T1, PRMT5/MEP50 complex (Homo sapiens); test: Inhibition of PRMT5 /MEP50 protein-protein interaction in human LNCaP cells at 500 nM incubated for 24 hrs by co-immunoprecipitation method; type: cell-based
Summary of the method: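 LNCaP treated 500 nM or DMSO for 24 h, lysed 1 h at 4 °C in Tris pH 7.4/NaCl/EDTA/Triton buffer with protease inhibitors. 1 mg/mL lysate immunoprecipitated overnight with anti-PRMT5, anti-MEP50 or rabbit IgG on protein A beads. Blots probed for PRMT5 and MEP50; signal normalized to 0.4% input.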

[5] = biological target: T1, PRMT5/MEP50 complex (Homo sapiens); test: Inhibition of PRMT5 /MEP50 protein-protein interaction in human LNCaP cells assessed as increase in IVL gene expression at 500 nM after 72 hrs by RT-qPCR analysis
LNCaP [6] = test: Induction of cell death in human LNCaP cells incubated for 72 hrs by MTT assay; type: functional, cell-based
Summary of the method: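 LNCaP seeded 7,000 cells/well, attached 24 h, then given an 11-point dilution series plus DMSO control (constant 0.25% DMSO) for 72 h at 37 °C, 5% CO2. MTT at 0.5 mg/mL in complete RPMI for 4 h, then dissolved in DMSO and read at 570 nm. IC50 from regression curve; mean of three biological replicates.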

[7] = biological target: T1, PRMT5/MEP50 complex (Homo sapiens); test: Inhibition of PRMT5/MEP50 (unknown origin) protein-protein interaction expressed in COS-1 cells at 250 to 500 nM incubated for 18 hrs by BiFC screening analysis relative to control; type: cell-based; conditions: dose 250-500 nM
Summary of the method: (§2)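 COS-1 seeded 50,000 cells/well, co-transfected with Myc-VN155-PRMT5, HA-VC-MEP50 and FLAG-NLS-CFP. After 24 h transfection, treated 18 h at 0.5 µM or 0.25 µM (separate screens), then imaged (YFP, CFP). Per-cell YFP:CFP ratio normalized to DMSO gives BiFC efficiency; % inhibition = 100% − efficiency. Single biological replicate screens.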

[8] = biological target: T1, PRMT5/MEP50 complex (Homo sapiens); test: Inhibition of PRMT5/MEP50 protein-protein interaction in human LNCaP cells assessed as reduction in TGF-beta signalling after 72 hrs
LNCaP [9] = test: Upregulation of PTEN gene expression in human LNCaP cells at 500 nM after 72 hrs by RT-qPCR analysis; type: functional, cell-based; summary of the method: as §1
A549 = test: Cytotoxicity against human A549 cells after 72 hrs by MTT assay; type: functional, cell-based; conditions: A549, 72 h
COS-1 = test: Induction of cell death in African green monkey COS-1 cells at 10 uM; type: functional, cell-based; conditions: Chlorocebus aethiops
[10] = biological target: T1, PRMT5/MEP50 complex (Homo sapiens); test: Inhibition of PRMT/MEP50 (unknown origin) protein-protein interaction expressed in COS-1 cells incubated for 18 hrs by BiFC screening analysis; type: cell-based; conditions: DDE = dose-dependent effect; summary of the method: as §2
[11] = biological target: T1, PRMT5/MEP50 complex (Homo sapiens); test: Inhibition of PRMT5/MEP50 (unknown origin) protein-protein interaction expressed in COS-1 cells at 0.25 uM incubated for 18 hrs by BiFC screening analysis relative to control; type: cell-based; summary of the method: as §2

Compound: CCCCC(=O)Nc1sc2c(c1C(=O)NC1CCS(=O)(=O)C1)CCC(C(C)(C)C)C2 (stereo not drawn)
inhibition [1]: 24%

Compound: Cn1cc(C(=O)NCC2CCN(C(=O)c3nc(-c4ccccc4)n4c3CCCCC4)CC2)cn1
inhibition [1]: 24%

Compound: CCN(CC)c1ccc(/C=C2\S/C(=N/NC(=O)c3ccc(Cl)cc3Cl)NC2=O)cc1
inhibition [1]: 24%

Continued, in another order:

inhibition [3]: Dde
inhibition [4]: 65.4%
inhibition [5]: Active
inhibition [7]: Active
inhibition [8]: Active
Compound: CCc1noc(C)c1COc1cccc(C(=O)NNC(=O)c2ccc3ccccc3n2)c1
Activity (LNCaP [2]): Active
IC50 (LNCaP [6]): 430 nM
Activity (LNCaP [6]; DDE = dose-dependent effect): Dde
Activity (LNCaP [9]): Active
IC50 (A549): 447 nM

inhibition [10]: Dde
inhibition [11]: 41%
Compound: Cc1noc(C)c1COc1cccc(C(=O)NNC(=O)c2ccc3ccccc3n2)c1
Activity (COS-1): Active
IC50 (LNCaP [6]): 1660 nM

inhibition [1]: 24%
Compound: c1ccc(-n2cnc3ccccc32)cc1
